Assay results collected from several papers.
Compare with care: the assays were run in different laboratories. ≈ marks a conversion by molar mass, not a printed value.

Structure (SMILES) | target or system | test | system | setting | endpoint | value
CC(C)C[C@@H](NC(=O)[C@H](C)NC(=O)CNC(=O)[C@@H](NC=O)C(C)C)C(=O)N[C@@H](C)C(=O)N[C@@H](C(=O)N[C@H](C(=O)N[C@@H](C(=O)N[C@@H](Cc1c[nH]c2ccccc12)C(=O)N[C@H](CC(C)C)C(=O)N[C@@H](Cc1ccc2cc[nH]c2c1)C(=O)N[C@H](CC(C)C)C(=O)N[C@@H](Cc1c[nH]c2ccccc12)C(=O)N[C@H](CC(C)C)C(=O)N[C@@H](Cc1c[nH]c2ccccc12)C(=O)NCCO)C(C)C)C(C)C)C(C)C | MCF7 | cell growth or viability, SRB |  | 48 h | GI50 | 0.11 µM
O=C(NCc1ccc(Cl)cc1)c1cn(Cc2ccc(Cl)cc2)c2ccc(Oc3ccccc3)cc2c1=O | MCF7 | cell growth or viability, MTT |  | 48 h | IC50 | 171 µM
CCCCS(=O)(=O)NCC1COC2(CCN(C(=O)C3(c4ccccc4)CCCC3)CC2)O1 (centres unmarked) | Chikungunya virus | viral replication, inhibitor |  | 40 µM | inhibition | 95%
CC[C@H](C)C[C@H](C)CCCCCCCCC(=O)N[C@H]1C[C@@H](O)[C@@H](NCCN)NC(=O)[C@@H]2[C@@H](O)CCN2C(=O)[C@H]([C@H](O)CCN)NC(=O)[C@H]([C@H](O)[C@@H](O)c2ccc(O)cc2)NC(=O)[C@@H]2C[C@@H](O)CN2C(=O)[C@H]([C@@H](C)O)NC1=O | Candidozyma auris | microbial growth, broth dilution |  | 48 h | MIC | 2 µg/mL (≈ 1.83 µM)
CCc1ccc(C=Nc2ccc(SCc3cc(=O)c(O)co3)cc2)cc1 |  | DPPH scavenging, absorbance |  | 30 min | IC50 | 20.5 µM
CC(C)(C(=O)N1CCC2(CC1)OCC(CN1CCCCS1(=O)=O)O2)c1ccccc1 (centres unmarked) | Chikungunya virus | viral replication, inhibitor |  | 40 µM | inhibition | < 50%
O=C(NCc1ccc(F)cc1)c1cn(Cc2ccc(F)cc2)c2ccc(Oc3ccccc3)cc2c1=O | MCF7 | cell growth or viability, MTT |  |  | IC50 | ≥ 200 µM
O=c1cc(CSc2ccc(N=Cc3ccccc3[N+](=O)[O-])cc2)occ1O |  | DPPH scavenging, absorbance |  | 30 min | IC50 | 14.3 µM
O=C(NCc1ccc(F)cc1)c1cn(Cc2ccc(C(F)(F)F)cc2)c2ccc(Oc3ccccc3)cc2c1=O | MCF7 | cell growth or viability, MTT |  | 48 h | IC50 | 4.36 µM
Cc1cccc(C=Nc2ccc(SCc3cc(=O)c(O)co3)cc2)c1 |  | DPPH scavenging, absorbance |  | 30 min | IC50 | 26.7 µM
Cc1ccc(CNC(=O)c2cn(Cc3ccc(Cl)cc3)c3ccc(Oc4ccccc4)cc3c2=O)cc1 | MCF7 | cell growth or viability, MTT |  | 48 h | IC50 | 105 µM
CC(C)C[C@@H](NC(=O)[C@H](C)NC(=O)CNC(=O)[C@@H](NC=O)C(C)C)C(=O)N[C@@H](C)C(=O)N[C@@H](C(=O)N[C@H](C(=O)N[C@@H](C(=O)N[C@@H](Cc1c[nH]c2ccccc12)C(=O)N[C@H](CC(C)C)C(=O)N[C@@H](Cc1cc2ccccc2[nH]1)C(=O)N[C@H](CC(C)C)C(=O)N[C@@H](Cc1c[nH]c2ccccc12)C(=O)N[C@H](CC(C)C)C(=O)N[C@@H](Cc1c[nH]c2ccccc12)C(=O)NCCO)C(C)C)C(C)C)C(C)C | MCF7 | cell growth or viability, SRB |  | 48 h | GI50 | 0.0233 µM
O=c1cc(CSc2ccc(N=Cc3ccc(O)cc3)cc2)occ1O |  | DPPH scavenging, absorbance |  | 30 min | IC50 | 8.85 µM
CC(Oc1ccc(O)cc1)(P(=O)(O)O)P(=O)(O)O | Chikungunya virus | viral replication | Vero |  | IC50 | 548 µM
CCc1ccccc1C=Nc1ccc(SCc2cc(=O)c(O)co2)cc1 |  | DPPH scavenging, absorbance |  | 30 min | IC50 | 25.2 µM
O=C(N1CCC2(CC1)OCC(CN1CCCCS1(=O)=O)O2)C1(c2ccc(Cl)cc2)CCCC1 (centres unmarked) | Chikungunya virus | viral replication, inhibitor |  | 40 µM | inhibition | 55%
O=C(NCc1ccccc1)c1cn(Cc2ccc(C(F)(F)F)cc2)c2ccc(Oc3ccccc3)cc2c1=O | MCF7 | cell growth or viability, MTT |  | 48 h | IC50 | 6.43 µM
